# Laboratory results from ChEMBL document CHEMBL1139996, “Synthesis, bioactivity, theoretical and molecular docking study of 1-cyano-N-substituted-cyclopropanecarboxamide as ketol-acid reductoisomerase inhibitor” (Bioorg Med Chem Lett, 2007).
# Molecular target: not listed separately
# Test: Inhibition of rice KARI
# Design: species or system Oryza sativa
# How it was run: (§1)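 Activity followed as the decrease in A340 at 30 °C. Reaction mix: 0.2 mM NADPH, 1 mM MgCl2, substrate (2-acetolactate or hydroxypyruvate) and inhibitor as required, in 0.1 M Tris–HCl, pH 8.0. Reaction started by adding enzyme. In inhibitor preincubation runs, substrate was added last instead.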
row,Ki [µM],SMILES
1,> 300,Cc1ccc(NC(=O)C2(C#N)CC2)cc1
2,95.3,N#CC1(C(=O)O)CC1

# Tested on: Oryza sativa
# Test: Inhibition of rice KARI at 200 ppm
# How it was run: as §1
row,inhibition [%],SMILES
1,98.9,N#CC1(C(=O)NCCO)CC1
2,100,Cc1ccccc1NC(=O)C1(C#N)CC1
3,61.2,Cc1ccc(NC(=O)C2(C#N)CC2)cc1
4,0,CCOC(=O)C1(C#N)CC1
5,97,N#CC1(C(=O)Nc2ccc(Cl)cc2Cl)CC1
6,93.9,N#CC1(C(=O)Nc2ccc(Cl)cc2)CC1
7,17.2,N#CC1(C(=O)Nc2cccc(Br)c2)CC1
8,0,N#CC1(C(=O)Nc2cc(Cl)c(Cl)cc2Cl)CC1
9,0,N#CC1(C(=O)Nc2ccc(C(F)(F)F)cc2)CC1
10,77.2,N#CC1(C(=O)Nc2ccccc2)CC1
11,0,N#CC1(C(=O)Nc2ccccc2C(F)(F)F)CC1
12,32.2,N#CC1(C(=O)Nc2ccc(Br)cc2)CC1
13,100,N#CC1(C(=O)O)CC1
14,0,N#CC1(C(=O)Nc2cccc(Cl)c2)CC1
15,3.95,COc1ccc(NC(=O)C2(C#N)CC2)cc1
16,0,N#CC1(C(=O)Nc2cccc(C(F)(F)F)c2)CC1
